We go through 90 compounds from PubChem BioAssay AID651647 (Sanford-Burnham Center for Chemical Genomics, 2012).

In all, about 360,000 compounds went through this assay and about 220 (0.061%) were called active. Many of the other results were omitted from the sample, so actives are more common in it than they were. A number with no mark means an inactive call.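 How the source made its calls: active means GFP/RFP ratio change of at least 30% with cell ATP level not reduced by more than half and red fluorescence within 50% of control; inactive means the rest, inconclusive results apart.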

The target of the assay is Matrix metalloproteinase-14 (Homo sapiens) (UniProt P50281). As to the kind of experiment: MT1-MMP activation inhibitors, cellular reporter – HT1080 RFP-PRO-GFP cells, GFP/RFP fluorescence, primary screen (AID 651647). Conditions: overnight, at 20 µM, hits give high values, percent of plate control window, DMSO zero. The gist of the method: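 system = RFP-PRO-GFP reporter HT1080 cells | dosing = 20 µM single dose, 1% DMSO | timing = overnight cell settling, then overnight compound exposure, 37 °C, 5% CO2 | read-out basis = GFP/RFP fluorescence ratio | controls = DMSO and RFP-L50D-GFP cell wells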
`COc1ccc(NC(=O)C(C)N2c3cccc4cccc(c34)S2(=O)=O)c(OC)c1` (stereo not given): the GFP/RFP ratio change was 3.17%.
In the case of `O=C(Cc1ccccn1)c1ccc(O)cc1O`, the GFP/RFP ratio change is -2.78%.
As for `CCc1cc(-c2nnn(CCC3COCCO3)c2CC)ccc1-c1cn(Cc2ccc3ccccc3c2)nn1` (stereo not given), the figure is 2.05%; as for `O=C(CCN1CCN(C/C=C/c2ccccc2)CC1)Nc1cccc(F)c1`, 5.08%; as for `O=P(O)(CP(=O)(c1ccccc1)c1ccccc1)c1ccccc1`, 35.4% (active).
In the case of `CCc1ccnc(NS(=O)(=O)c2ccc3c(c2)OCCO3)c1` it was 3.33%; in that of `COC(=O)c1ccccc1Oc1c(F)c(F)nc(N2CCOCC2)c1F`, 2.7%.
Turning to `CC1CC(C)CN(CCCNC(=O)Cn2ncc3c([nH]c4ccccc43)c2=O)C1` (stereo not given), the GFP/RFP ratio change was -6.2%.
As for `COc1ccc(C(=O)COC(=O)c2c(C)noc2C)cc1Cl`, the figure is 0.327%; as for `CN1c2ccc([N+](=O)[O-])cc2C(C)(C)C12C=Cc1cc(C(=O)O)ccc1O2` (stereo not given), 0.611%; as for `O=S(=O)(/C=C/c1ccccc1)NCCc1ccccn1`, 2.57%.
In the case of `O=[N+]([O-])c1cc(S(=O)(=O)N2CCCC2)ccc1NN=C1CCCC1` it was 0.0654%; in that of `Nc1ccc(Nc2ccccc2)cc1`, 44% (active).
Consider `CNC(=S)N1CCC(NC(=O)C(Cc2ccc(F)cc2)NC(C)=O)CC1` (stereo not given), for which the GFP/RFP ratio change is -0.719%.
As for `O=S1(=O)CC(N2CCN(CCO)CC2)CN1C1CCCC1` (stereo not given), the figure is -0.753%; as for `CCN1CCN(c2c(Cl)cccc2NC(=O)c2ccc(Br)o2)CC1`, 6.59%.
In the case of `N#CCSc1nc2ccc(N3CCOCC3)cc2c(=O)n1CCc1ccccc1` it was 9.47%.
As for `CCCCCc1ccc(-c2ccc(C(=O)O)cc2)nc1`, the figure is 0.418%.
Turning to `CC(C)(C)OC(=O)N1CCN(C(=O)c2[nH]c(C(F)(F)F)nc2-c2ccccc2)CC1`, the GFP/RFP ratio change is 3.61%.
With `O=C(CSc1nnc(-c2ccoc2)o1)N1CCOCC1`, the GFP/RFP ratio change is -1.67%.
Regarding `N#Cc1ccc(-c2nc3c(Cl)cc(C(F)(F)F)cn3c2Cc2ccccc2C(F)(F)F)cc1`, the GFP/RFP ratio change was 1.7%.
In the case of `CCOc1ccc(NC(=O)CN(C)C(=O)CSc2ccccc2)cc1OCC` it was -8.63%.
In the case of `O=C(Nc1ccccc1F)C1C2C=CC3(O2)C1C(=O)N(c1cccnc1)C3C(=O)NC1CCCCC1` (stereo not given), the GFP/RFP ratio change is 1.65%.
`Cc1ccc(C(=O)OCC(=O)Nc2ccc(Cl)cn2)cc1S(=O)(=O)N1CCOCC1`: the GFP/RFP ratio change was 2.27%.
In the case of `O=c1[nH]c2ccccc2n2c(-c3ccccc3)nnc12` it was 2.93%.
As for `CCN(CC)C(=O)Oc1ccc(Br)cc1C(=O)Nc1ccc(F)c(Cl)c1`, the figure is -4.63%.
For the compound `NS(=O)(=O)c1ccc(CCNC(=O)CCCn2c(SCC(=O)N3CCCC3)nc3ccsc3c2=O)cc1`, the GFP/RFP ratio change was -1.21%.
Turning to `CN(C(=O)CSc1cccc[n+]1[O-])C1CCCCC1`, the GFP/RFP ratio change is 9.34%.
In the case of `COc1ccccc1NC1=NC(c2ccc(Cl)cc2)N=C(N)N1` (stereo not given) it was -2.9%.
In the case of `CCOC(=O)N1CCC(c2cc(=O)n(-c3ccccc3)[nH]2)CC1` it was 9.16%; in that of `CC1(c2ccccc2Cl)NC(=O)N(CC(=O)NC(=O)NCc2ccco2)C1=O` (stereo not given), -1.98%; in that of `CS(=O)(=O)c1ccc2nnn(OCC(=O)Nc3cccc(C#N)c3)c2c1`, 0.844%.
In the case of `CCn1c(SCC(=O)NC2CC2)nnc1-c1ccncc1` it was 1.37%; in that of `COc1ccc(-c2cc(NC(C)=O)c3ncc(-c4cc(OC)c(OC)c(OC)c4)n3c2)cn1`, -4.94%.
For `O=P(O)(CP(=O)(c1ccccc1)c1ccccc1)c1ccccc1O`, the GFP/RFP ratio change is 2.61%.
With `O=C(COC(=O)c1ccc(NS(=O)(=O)c2cccs2)cc1O)Nc1ccc(F)cc1`, the GFP/RFP ratio change is 4.53%.
As to `CCc1cccc2c(C=C(C#N)C#N)cn(CC(=O)N3CCCCC3)c12`, the GFP/RFP ratio change is 0.243%.
In the case of `O=C(CSc1nc(C2CC2)nc2ccccc12)Nc1cccc(O)c1` it was -3.6%; in that of `CCOc1ccc(CCNC(=O)COC(=O)C2CCN(S(=O)(=O)c3ccccc3)CC2)cc1OCC`, 2.91%; in that of `CSc1ncccc1C(=O)N1CCCC(Nc2ccc(F)c(F)c2)C1` (stereo not given), 0.99%.
As for `CCCOC1CCCN(C(=O)c2cc(COc3cncc(Cl)c3)on2)C1` (stereo not given), the figure is 0.805%; as for `O=C(c1cccc(Cl)c1)N1CCN(Cc2ccccc2)CC1`, 30.7% (active).
As to `Cc1cc(OCc2ccc(C(=O)Nc3ccc(C(=O)O)cc3)o2)ccc1Cl`, the GFP/RFP ratio change is 1.24%.
In the case of `CNC(=O)c1[nH]cnc1C(=O)N[C@@H](CC(C)C)C(=O)OCc1ccccc1` it was 3.79%; in that of `O=c1ccc2c(-c3ccccc3S(=O)(=O)O)c3ccc(O)c(O)c3oc-2c1O`, 49.3% (active); in that of `O=[N+]([O-])c1ccc(N2CCNCC2)cc1NCc1cccnc1`, -8.92%.
In the case of `COc1ccc(S(=O)(=O)N2CCC(C(=O)NCCC(=O)NCc3cccc(OC)c3)CC2)cc1` it was 0.341%; in that of `COc1ccc2c(c1OC)C(=O)N(c1ncn[nH]1)C2`, 5.29%.
As for `COc1ccc(CC(NC(C)=O)C(=O)N2CCN(C(=O)Nc3cccc(Cl)c3)CC2)cc1OC` (stereo not given), the figure is -3.43%; as for `O=C(COC(=O)C1CCN(S(=O)(=O)c2ccc3c(c2)OCCO3)CC1)Nc1ccccc1OC(F)F`, -1.25%.
With `COc1ccc2oc(C(=O)N(CC(C)C)C3CCS(=O)(=O)C3)c(C)c2c1` (stereo not given), the GFP/RFP ratio change is 1.26%.
As for `CN(C(=O)c1cccc(NC(=O)C2CCN(C(=O)OC(C)(C)C)CC2)c1)C1CCC1`, the figure is 6.42%.
For the compound `CC(C)COC(=O)C1C2C=CC3(CN(C(C)c4ccc(Br)cc4)C(=O)C13)O2` (stereo not given), the GFP/RFP ratio change was 3.45%.
Turning to `COc1cc(C(=S)NCc2ccccc2)cc(Br)c1O`, the GFP/RFP ratio change is 4.38%.
Take `O=C(c1cc2c(s1)CCC2)N1CCN(c2ccccc2)CC1`: the GFP/RFP ratio change is -1.39%.
In the case of `Cc1ccc(Nc2ccccc2N)cc1` it was -12%; in that of `CCCc1c(C(=O)N/N=C(\C)CCc2ccc(OC)cc2)nnn1-c1nonc1N`, 0.35%; in that of `O=c1[nH]snc1-c1c(Cl)cccc1Cl`, -2.44%.
In the case of `COc1ccc(C(C)C)cc1-c1ccc2nncn2c1` it was 3.27%; in that of `COCCCNC(=O)/C(C#N)=C/c1c(N2CCCCCC2)nc2ccccn2c1=O`, -0.526%.
Regarding `CN(CC(=O)NC(=O)Nc1ccccc1F)Cc1ccccc1`, the GFP/RFP ratio change was 1.45%.
In the case of `CC(=O)c1cccc(-c2cnc3c(NC=O)cc(-c4ccc(N5CCN(C)CC5)cc4)cn23)c1` it was -9.51%; in that of `CCc1nonc1NC(=O)c1oc2ccc(Cl)cc2c1C`, 3.45%.
Take `N/C(=N\c1nc2ccccc2o1)NC(=O)C(Cc1ccccc1)N1C(=O)c2ccccc2C1=O` (stereo not given): the GFP/RFP ratio change was -6.5%.
In the case of `CCOC(=O)c1cc(-c2sc(NC(=O)c3ccccc3)nc2C)n(Cc2ccccc2)n1` it was -13.8%.
As for `O=C(CSc1nnc(-c2ccc([N+](=O)[O-])cc2)o1)Nc1ccccn1`, the figure is 3.02%; as for `O=C(NCCN1CCOCC1)c1ccccc1N1C(=O)[C@@H]2Cc3c([nH]c4ccccc34)C(c3cccc(Cl)c3)N2C1=O` (stereo not given in full), -1.74%.
In the case of `CCc1ccc(-c2cc3c(=O)n(CC(=O)NCCCN4CCN(Cc5ccccc5)CC4)nc(C)n3n2)cc1` it was -3.13%.
Consider `O=C(NC1CCCC1)C(c1ccc(Cl)cc1)N(C(=O)c1csnn1)C1CC1` (stereo not given), for which the GFP/RFP ratio change was -4.04%.
In the case of `O=C(Nc1ccn(CCCNCc2ccc3[nH]ccc3c2)c(=O)n1)OCc1ccccc1` it was -0.535%; in that of `O=C(c1cccc(S(=O)(=O)N2CCCCCC2)c1)N1CCN(Cc2ccccc2)CC1`, -4.24%.
In the case of `CCOC(=O)C1CCN(C(=O)Nc2ccc(C)c(Cl)c2)CC1` it was 2.62%; in that of `CCC1(C)N(O)C(C)(C)C(c2ccc(OC)cc2)=[N+]1[O-]` (stereo not given), 5.6%; in that of `O=Cc1c(NCCc2cccc(F)c2)c2ccccc2[nH]c1=O`, -3.4%.
In the case of `CC1(C)N=C(c2ccccn2)C(C)(C)N1O` it was -4.4%; in that of `COc1ccccc1C1CCN(C(=S)Nc2ccc(Br)cc2)CC1`, -1.18%; in that of `Cc1ccc(-c2nc(CSCC(=O)NC3CCN(Cc4ccccc4)CC3)c(C)o2)cc1`, 1.7%.
In the case of `Cc1cc(C)c(C#N)c(SCS(=O)c2ccc(C(C)(C)C)cc2)n1` (stereo not given), the GFP/RFP ratio change is 3.13%.
For the compound `Cc1ccc(NC(=O)COc2coc(CN3CCc4ccccc4C3)cc2=O)cc1Cl`, the GFP/RFP ratio change is -6.33%.
Turning to `CC1(C)CN(Cc2cccnc2)C(=O)[C@H]1CC(=O)Nc1ccc(Br)cc1`, the GFP/RFP ratio change was -0.506%.
In the case of `COC1=C/C(=C/c2c(N)n3nc(CC(=O)N4CCOCC4)sc3nc2=O)C=CC1=O`, the GFP/RFP ratio change is -33.2%.
On to `CCCC1NC(=S)NC(C)=C1C(C)=O` (stereo not given), for which the GFP/RFP ratio change was 5.05%.
In the case of `C/C=N/N(c1ccccc1)c1ccccc1` it was -0.385%; in that of `CCOC(=O)/C(N=Nc1cc(C(=O)O)cc(C(=O)O)c1)=C(\O)CCl`, -3.33%.
As for `O=C(Nc1ccc(N2CCOCC2)nc1)c1c(F)cccc1F`, the figure is -1.38%; as for `CCCCCCCCOC1OC(CO)C(O)C(O)C1NC(C)=O` (stereo not given), 0.0413%.
As for `Cc1cc(-c2nnc(SCC(=O)Nc3ccc(S(N)(=O)=O)cc3)n2N)n[nH]1`, the GFP/RFP ratio change is -2.72%.
In the case of `Cc1cn(C2CC(O)C(CO)O2)c(=O)n(CCCc2ccccc2)c1=O` (stereo not given) it was 5.06%.
As for `CCOC(=O)C1C(c2ccc(OC)c(OC)c2)c2c([nH][nH]c2=O)CC1(C)O` (stereo not given), the figure is 4.39%; as for `CC(=O)c1cc2c(cc1NC(=O)CN1CCCCCC1)OCO2`, -5.12%.
